# Results gathered from unrelated publications.
# Each line is one published result; the experiments were not run side by side.
# Observed: cell growth or viability
SMILES,cell line,assay,conditions,IC50 [µM]
O=C(Nc1cc(OCCN2CCCC2)c2ccccc2n1)c1cc(Cl)cc(C(=O)Nc2cc(OCCN3CCCC3)c3ccccc3n2)n1,U2OS,ATP luminescence,72 h,2.3
Nc1nc(Oc2ccccc2)nn1-c1ccc(C(=O)O)cc1,RPE-1,MTT,,25.7
Cc1cc(NC(=O)c2cccc3cc(-c4cccc5[nH]nc(N)c45)ccc23)ccc1F,mouse BMDM,CCK-8,72 h,0.093
N[C@@H](CC(=O)N1CCN(C(c2ccc(F)cc2)c2ccc(F)cc2)CC1)C(=O)N1Cc2ccccc2C1,NB-4,ATP luminescence,48 h,1.33
CN(C)CCCOc1cc(NC(=O)c2cccc(C(=O)Nc3cc(OCCCN(C)C)c4ccccc4n3)n2)nc2ccccc12,U2OS,ATP luminescence,72 h,2.1
CC(C)C[C@H](NC(=O)[C@H](Cc1ccccc1)NC(=O)c1cnccn1)B(O)O,SK-N-SH,ATP luminescence,,0.008
CSc1nc(/N=C/c2ccc(O)cc2)n(-c2ccc(C(=O)O)cc2)n1,RPE-1,MTT,,39.1
C#CCOc1cc(C(=O)Nc2cc(OCCCN)c3ccccc3n2)nc(C(=O)Nc2cc(OCCCN)c3ccccc3n2)c1,U2OS,ATP luminescence,72 h,2.3
CC(C)[C@H](N)C(=O)N1CCC[C@H]1B(O)O,NB-4,ATP luminescence,48 h,0.1
CSc1nc(N)n(-c2ccc(C(=O)O)cc2)n1,RPE-1,MTT,,41.8
C[S@@+]([O-])CCCCN=C=S,Hepa-1c1c7,,,15.2
CSc1nc(/N=C/c2cccc(O)c2)n(-c2ccc(C(=O)O)cc2)n1,RPE-1,MTT,,34.6
NCCOc1cc(C(=O)Nc2cc(OCCN)c3ccccc3n2)nc(C(=O)Nc2cc(OCCN)c3ccccc3n2)c1,U2OS,ATP luminescence,72 h,16.8
CC(=O)c1ccc(O)cn1,Hepa-1c1c7,crystal violet,48 h,> 100
CC[C@@H](C)[C@H](N)C(=O)N1Cc2ccccc2C1,SKM-1,ATP luminescence,48 h,0.181
CN1c2ccccc2C(=O)N2[C@H](C(=O)Nc3ccc(C(=O)Nc4ccccc4N)cc3)Cc3c([nH]c4ccccc34)[C@@H]12,HEL,,,0.66
NCCCOc1cc(NC(=O)c2cc(OCc3c[nH]nn3)cc(C(=O)Nc3cc(OCCCN)c4ccccc4n3)n2)nc2ccccc12,U2OS,ATP luminescence,72 h,> 40
COc1cc(-c2ncn(/C=C\C(=O)OC(C)C)n2)cc(C(F)(F)F)c1,HEL,,72 h,0.104
COc1cc(Nc2nccc(-c3cnn4nc(OC)ccc34)n2)cc(C(F)(F)F)c1,RL95-2,ATP luminescence,,1
O=C(O)c1ccc(-n2nc(Oc3ccccc3)nc2/N=C/c2cc([N+](=O)[O-])ccc2O)cc1,RPE-1,MTT,,26.8
CN(C)CCOc1cc(NC(=O)c2cc(Cl)cc(C(=O)Nc3cc(OCCN(C)C)c4ccccc4n3)n2)nc2ccccc12,U2OS,ATP luminescence,72 h,2.2
CC1=CC(C)(C)N(Cc2ccccc2)c2ccc(O)cc21,PLC5,MTT,72 h,11
